# HSF1 activator: increases HSF-1 driven luciferase reporter signal | activation, % at 9 µM | NIH3T3-HGL HSF-1 luciferase reporter, MG132, 8 h; 100% = twice DMSO control signal | 1.7% of 300,000 active;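 active = mean replicate activation of at least 50% with a set share of replicates each reaching 50%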;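 also: 0% = median of the neutral control wells and 100% = twice that signal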
# T cruzi repl: T. cruzi replication inhibition | 1.4% of 300,000 active | T. cruzi beta-gal in NIH3T3, luminescence, 90 h | inhibition, % (test concentration not listed);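 active = mean inhibition across valid replicates above about 55%, limit read from the data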;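 also: signal also drops with host cell toxicity which is not excluded here; 0% = plate median of DMSO wells and 100% = zero luminescence signal; higher percent means less beta-gal luminescence so fewer parasites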
#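 compound dosing = single 50 nL compound addition per well in DMSO | material = NIH/3T3 host cells with β-galactosidase reporter T. cruzi | input = 5,000 host fibroblasts per well | timing = ≥90 h infection period, 3 h prior cell attachment | read-out basis = percent inhibition of parasite-derived β-gal signal | detection = GalScreen β-gal luminescence, detergent lysis, 60 min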
# L major viab: inhibitors of Leishmania major promastigote growth. Leishmania major promastigotes, resazurin fluorescence viability. inhibition, % at 10 µM. 9% of 200,000 active. AID 1063; in the data active = inhibition above about 50%;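 also: promastigotes grown with compound for 44 hours at 28 °C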
# Hsp70 activator: Hsp70 transcriptional activation, primary screen; HeLa Hsp70 promoter luciferase reporter, luminescence; scaled: vehicle 0, proteasome-inhibitor control 100%; activation, % at 10 µM; 0.04% of 200,000 active;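 active = activation above the mean across all tested compounds plus 3 SD, cutoff set per campaign, cut at about 5.5% in these data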;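 also: 100% = MG132 at 30 µM as the positive control and 0% = DMSO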
# HSF1 inh: HSF1 inhibition; NIH3T3-HGL HSE-luciferase, MG132-induced, luminescence 8 h; active compounds read low; activity change, negative = inhibition, % at 7.5 µM (by protocol); 0.77% of 300,000 active;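 active = more than half of replicate wells show activity change below -50%, luminescence cut by over half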;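 also: luciferase reports HSF-1 transcriptional activity via heat shock element; 0% = median of DMSO wells and -100% = zero luminescence signal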
# * marks the source's active call; other numbers are inactive results; nt = no result given. The entries come from a sample that favours hits as a whole.
SMILES,HSF1 activator,T cruzi repl,L major viab,Hsp70 activator,HSF1 inh
CN(CC(=O)Nc1ccc(F)cc1)C(=O)COC(=O)CN1C(=O)NC2(CCCC2)C1=O,2,-13,nt,nt,-4
Cc1noc(C)c1COC(=O)c1cccc(N(C)C)c1,-5,3,-8,0,-6
O=c1c2ccccc2c2c(O)nc(-c3ccccc3)n2n1Cc1ccccc1,4,9,-6,0,1
CC(=O)c1sc(-c2ccc(Cl)cc2)nc1C,23,-1,-4,0,18
COc1ccc(C(C(=O)NC2CCCC2)N(Cc2cccnc2)C(=O)Cc2cccs2)cc1OC (configuration not stated),10,-3,nt,nt,2
COc1ccc(-n2c(-c3ccc(Cl)cc3)c[n+]3c2CCc2ccccc2-3)cc1,-9,74*,100*,0,4
CC(=O)NC(Cc1cc(C)ccc1C)C(=O)N1CCN(C(=O)c2ccc([N+](=O)[O-])cc2)CC1 (configuration not stated),-17,9,nt,nt,-5
CC(C)Cc1nnc(NC(=O)CCC(=O)N2CCN(c3ccc(F)cc3)CC2)s1,12,3,nt,nt,-7
O=C(NCc1ccc2c(c1)OCO2)c1nc(S(=O)(=O)Cc2ccccc2)ncc1Cl,-89,-12,nt,nt,-89*
O=C(CN(c1cccc([N+](=O)[O-])c1)S(=O)(=O)c1ccccc1)NCc1ccccc1,-1,11,96*,0,-7
CC(Cc1cccs1)NC(=S)Nc1ccc(Cl)c(Cl)c1 (configuration not stated),46,-11,71*,0,0
Cc1[nH][nH]c(=O)c1C(c1ccc(-c2ccc(Cl)c(Cl)c2)o1)c1c(C)[nH][nH]c1=O,12,-28,100*,0,10
CCOc1ccccc1Oc1c(C)oc2c(CN3CCN(C)CC3)c(O)ccc2c1=O,nt,nt,75*,0,nt
COC(=O)c1ccc(-n2c(C)cc(C(=O)CSc3cccc[n+]3[O-])c2C)cc1,11,5,98*,0,-7
CC(=O)c1cn(-c2ccc(Cl)cc2)c(=O)n(Cc2ccc(F)cc2)c1=O,13,-7,2,0,1
O=C1C=CC(=O)N1c1ccc(Sc2ccc([N+](=O)[O-])cc2)cc1,82*,5,nt,nt,42
CCOC(=O)c1cnc2ccc(OCC)cc2c1NCCN1CCOCC1,-12,13,55*,0,-3
CC(C)N1CCc2c(sc(NC(=O)c3cc(-c4cccs4)nc4ccccc34)c2C(N)=O)C1,-27,38,92*,0,-20
O=C(NC1CCCC1)C(c1ccccc1)N(Cc1ccc(F)cc1)C(=O)c1csnn1 (configuration not stated),2,4,nt,nt,1
Cc1ccc(Cn2cc(S(=O)(=O)c3ccc(C(C)C)cc3)c(=O)c3cc4c(cc32)OCO4)cc1,64*,37,65*,0,45
C[C@H](NC(=O)[C@H](Cc1ccccc1)n1c(=O)[nH]c2ccccc2c1=O)C(=O)N1CCC(C(=O)O)CC1,-4,-5,nt,nt,1
COC(=O)Nc1ccc(S(=O)(=O)N2CCCC(C(=O)N3CCOCC3)C2)cc1 (configuration not stated),2,0,nt,nt,-3
CCN1C/C(=C/c2ccc(N3CCOCC3)cc2)C(=O)/C(=C/c2ccc(N3CCOCC3)cc2)C1,9,-6,100*,0,0
CCc1ccc(Nc2nnc(SCC(=O)Nc3cccnc3Cl)s2)cc1,8,-11,90*,0,-12
O=C(NCc1cccnc1)C(=O)NCC(c1ccco1)N1CCOCC1 (configuration not stated),6,-5,-14,0,-1
SMILES,HSF1 activator,T cruzi repl,L major viab,Hsp70 activator,HSF1 inh
O=C1c2ccccc2C(Nc2ccccc2)N1c1ccc(Cl)cn1 (configuration not stated),nt,nt,17,0,nt
Cc1ccc([C@@H]2[C@@H]3C(=O)N(c4ccccc4)C(=O)[C@@H]3[C@]3(C)C(=O)N(Cc4ccc(-c5ccccc5)cc4)CC(=O)N23)o1,-1,10,nt,nt,8
COCCNC(=O)NC12CC3CC(CC(C3)C1)C2,1,-16,12,0,-10
C/C(=N\Nc1ccc(C(=O)O)cc1)c1ccc2c(c1)Nc1ccccc1S2,-4,45,nt,nt,-5
O=C(Oc1ccccc1)c1cccc2cccnc12,10,1,94*,0,9
COc1ccccc1C(C)NCC(=O)Nc1ccccc1C(F)(F)F (configuration not stated),-7,0,60*,0,4
Cc1cc(C)c(S(=O)(=O)c2cccc(Cl)c2)c(Cl)n1,-8,-1,4,0,-7
Cc1ccc(C(=O)Nc2nnc(-c3ccncc3)o2)cc1,1,-16,53*,0,2
Cc1cc(O)c(/C=N/Nc2ccccc2Cl)c(=O)o1,11,-4,8,0,5
Cc1ccc(CNC(=O)C(Cc2ccccc2)NS(=O)(=O)c2cccs2)cc1 (configuration not stated),28,0,59*,0,7
CCOc1ccc2nc(NC(=O)CSc3cn[nH]n3)sc2c1,55*,-8,nt,nt,17
O=C(NCc1ccc2c(c1)OCO2)C1CCN(S(=O)(=O)N2CCCCC2)CC1,-15,-4,-2,0,-7
CCOC(=O)C1C(=O)OC(C)(C)C1C(CC)C(=O)c1ccccc1 (configuration not stated),nt,0,-6,0,nt
O=C(NC1CCCCC1)c1nn2c(C(F)(F)F)cc(-c3ccco3)nc2c1Br,-11,-3,1,0,-6
CC(C)(C)c1ccc(SCCc2cccnc2)cc1,35,26,nt,nt,33
O=C(O)CN1C(=O)/C(=C\c2cccc(OCc3ccccc3F)c2)SC1=S,58*,2,nt,nt,20
CCOC(=O)C1(CCc2ccccc2)CCN(C2Cc3ccccc3C2)CC1,6,-10,81*,0,1
CCCCc1nc(N2CCN(C(=O)c3ccco3)CC2)c(C#N)c2c1CCCC2,-18,38,nt,nt,-3
Nc1cc(=O)[nH]c(SCC(=O)Nc2ccccc2Sc2ccccc2)n1,-8,-3,-2,0,-2
COC(=O)CNC(=O)c1cc(-c2ccncc2)nc2ccc(C)cc12,-13,1,nt,nt,2
Cc1ccccc1CC(=O)N1CCCC1,4,1,nt,nt,-4
COc1cc(NC(=O)C2=C(N3CCOCC3)/C(=C\c3ccc(N(C)C)cc3)CCC2)cc(OC)c1OC,23,-22,98*,0,17
Cc1cccc(C)c1NC(=S)NC(=O)c1ccc(Br)o1,-3,-7,5,0,4
O=C(CN1CCN(S(=O)(=O)c2ccc3ccccc3c2)CC1)Nc1ccc2c(c1)CCC2,38,12,89*,0,3
COc1ccc(S(=O)(=O)N2CCN(S(=O)(=O)c3ccc4c(c3)OCCO4)CC2)cc1C,-11,12,61*,0,4
